Laboratory results published in paper PMC3949619 (Bioorganic & medicinal chemistry, 2013).

Experiments:
[1] = system: human breast cancer xenograft (MDA-MB-435); settings: MDA-MB-435 human breast cancer xenograft, athymic nude mice; cited from earlier work
KB3-1 = settings: read-out: IC50 against KB3-1 cells; range for compounds 1 and 2 together; cited from earlier work
[2] = system: KBH5.0 (overexpresses BCRP); assay: MTT-microtiter plate tetrazolinium cytotoxicity assay; type: cell-based, human; settings: inferred from cytotoxicity in KBH5.0 versus parent KB3-1
[3] = system: d(TTAGGG)4 quadruplex DNA; assay: UV melting of quadruplex DNA; type: binding, human; settings: range over 50 and 150 mM K+ and over the compounds named together
Outline: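 d(TTAGGG)4 at 5 μM strand, annealed at 90 °C for 5 min and slowly cooled over 4 h; test compound 20 μM. Buffer: 10 mM potassium phosphate, pH 7.5, plus KCl at 32 mM (50 mM K+) or 132 mM (150 mM K+). Absorbance read at 295 nm in 0.5 °C steps with 1 min equilibration. Ttran taken from the first-derivative minimum. ΔTtran is the shift against DNA alone, ±1.0 °C.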

[4] = system: KBV-1 (overexpresses the efflux transporter MDR1); assay: MTT-microtiter plate tetrazolinium cytotoxicity assay; type: cell-based, human; settings: inferred from cytotoxicity in KBV-1 versus parent KB3-1
[5] = qualitative statement of the introduction; no reference given; cited from earlier work
[6] = in vivo; cited from earlier work

| SMILES | substrate for BCRP efflux transporter [2] | ΔTtran of quadruplex DNA (range given) [3] | substrate for MDR1 efflux transporter [4] | also measured |
| --- | --- | --- | --- | --- |
| CN(C)CCc1cc2cc(c1)CNC(=O)c1coc(n1)-c1coc(n1)-c1cccc(n1)-c1nc(co1)-c1nc(co1)C(=O)NC2 [Compound 2] | – | – | – | %T/C value [1]: 27.7%; IC50 (KB3-1): 30 to 40 nM |
| O=C1CNC(=O)c2coc(n2)-c2coc(n2)-c2cccc(c2)-c2cccc(c2)-c2nc(co2)-c2nc(co2)CN1 [Compound 16] | substrates | 4.1–6.4 °C | substrates | – |
| CC(C)[C@@H]1NC(=O)c2coc(n2)-c2coc(n2)-c2cccc(c2)-c2cccc(c2)-c2nc(co2)-c2nc(co2)CNC1=O [Compound 17] | – | 4.1–6.4 °C | – | – |
| O=C1N[C@@H](Cc2ccccc2)C(=O)NCc2coc(n2)-c2coc(n2)-c2cccc(c2)-c2cccc(c2)-c2nc(co2)-c2nc1co2 [Compound 18] | – | 1.1–2.8 °C | – | – |
| CC(C)(C)OC(=O)NCC[C@@H]1NC(=O)c2coc(n2)-c2coc(n2)-c2cccc(c2)-c2cccc(c2)-c2nc(co2)-c2nc(co2)CNC1=O [Compound 19] | – | 1.1–2.8 °C | – | – |
| NCC[C@@H]1NC(=O)c2coc(n2)-c2coc(n2)-c2cccc(c2)-c2cccc(c2)-c2nc(co2)-c2nc(co2)CNC1=O [Compound 20] | substrates | 8.4–14.6 °C | substrates | – |
| CN(C)CC[C@@H]1NC(=O)c2coc(n2)-c2coc(n2)-c2cccc(c2)-c2cccc(c2)-c2nc(co2)-c2nc(co2)CNC1=O [Compound 21] | substrates | 8.4–14.6 °C | substrates | – |
| CC(C)[C@@H]1NC(=O)c2coc(n2)-c2coc(n2)-c2coc(n2)[C@H](C(C)C)NC(=O)c2coc(n2)-c2coc(n2)-c2coc1n2 [HXDV] | – | – | – | aqueous solubility [5]: poor aqueous solubility |
| CC(C)[C@@H]1NC(=O)c2coc(n2)-c2coc(n2)-c2coc(n2)C/C=C/c2coc(n2)-c2coc(n2)-c2coc1n2 [METV] | – | – | – | aqueous solubility [5]: poor aqueous solubility |
| CC(C)[C@@H]1NC(=O)c2coc(n2)-c2coc(n2)-c2coc(n2)[C@H](CCN(C)C)NC(=O)c2coc(n2)-c2coc(n2)-c2coc1n2 [YAK-1-161] | – | – | – | well tolerated dose levels [6]: ≤ 45 mg/kg |
